The campaign covered roughly 290,000 compounds. About 1,600 (0.55%) were called active. Many of the other results were omitted from the sample, so actives are more common in it than they were. Unmarked numbers belong to inactive results.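 How the source made its calls: active means inhibition above the mean of all tested compounds plus 3 SD, set per campaign (cut at about 35% in these data); inactive means the rest.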
System: Hepatitis C virus NS3 helicase
Test: HCV NS3 DNA unwinding blockers – biochemical, Cy5 molecular beacon fluorescence, primary screen (AID 1800);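 further: 0% = DMSO wells and 100% = thioflavine S control wells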
Conditions: at 10.9 µM, hits give high values
Summary of the method: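 Assay system – hepatitis C virus NS3 helicase domain fragment enzyme · Buffer or medium – MOPS pH 6.5, MgCl2, DTT, Tween20, BSA · Reagent – Cy5/quencher beacon DNA duplex and ATP to start · Compound – single 10.9 µM dose · Timing – 1 h at 25 °C · Technique – Cy5 beacon fluorescence read at start and 1 h · Measure – % inhibition of unwinding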

| Compound | inhibition |
| --- | --- |
| O=[N+]([O-])c1ccc2c(c1)Nc1nc3ccccc3nc1N2 | 3.43% |
| CC(=O)NN1C(=O)c2ccccc2NC1c1ccccc1 (configuration not stated) | -4.55% |
| CC(=O)Nc1ccc(Nc2c3ccccc3nc3ccccc23)cc1 | 38.4% (active) |
| CC(=O)Nc1ccc(NC(=O)COc2ncnc3ccccc23)cc1 | 8.73% |
| COc1ccc(C(=O)/C=C/c2ccc(OC3CSC3)cc2)cc1 | -2.94% |
| Cc1cccc(NC(=O)c2ccc3c(=O)n(CC4CCCO4)c(=S)[nH]c3c2)c1 (configuration not stated) | -9.4% |
| COc1ccc(-n2ncc3c(SCC(=O)NNC(C)=O)ncnc32)cc1 | 5.53% |
| O=C(NNc1ccccn1)c1ccc(Cl)nc1 | -0.49% |
| Cc1nc2nc(SCC(=O)NCc3ccco3)nn2c(C)c1Cc1ccccc1 | 2.25% |
| COc1ccc(Cl)cc1NC(=O)CN(C)C(=O)CCCc1c[nH]c2ccccc12 | -11.3% |
| CCOc1ccc2sc(NS(=O)(=O)c3ccc(N)cc3)nc2c1 | -15.8% |
| Cc1ccc(C(=O)O)cc1-c1ccc(/C=C2\SC(=O)N(CC(=O)Nc3ccc4c(c3)OCO4)C2=O)o1 | 46.3% (active) |
| O=C(Nc1ccc(N2CCOCC2)cc1)c1ccc(-c2ccccc2[N+](=O)[O-])o1 | -10.2% |
| CCOc1cc(-c2noc(CCCC(=O)NC3CCCCC3)n2)ccc1OC | -0.34% |
| Cc1ccc(/C=C/C(=O)Nc2cc(S(=O)(=O)N3CCCCCC3)ccc2OCC(F)(F)F)o1 | 21.8% |
| Cc1ccc(OCC(=O)Nc2nnc(-c3ccco3)s2)cc1 | 13.6% |
| CC1CN(C(=S)Nc2cccc(F)c2)CC(C)O1 (configuration not stated) | -3.8% |
| C=CCOc1cccc(C2C(C(=O)c3ccc(C)o3)=C(O)C(=O)N2CCCn2ccnc2)c1 (configuration not stated) | -4.21% |
| CCOc1cc(C2C(C(=O)c3ccco3)=C(O)C(=O)N2Cc2ccccc2)ccc1O (configuration not stated) | 9.26% |

| Compound | inhibition |
| --- | --- |
| Cc1ccc(Nc2nnc(SCc3ccccc3)s2)cc1 | -1.63% |
| COc1ccc(S(=O)(=O)N2CCSCC2)cc1 | 9.62% |
| Cc1cc(C(=O)CSc2nc(N)cc(=O)[nH]2)c(C)n1Cc1ccco1 | 22.4% |
| O=C(Nc1ccc2nccnc2c1)c1ccco1 | -0.83% |
| CC1=NN(C(N)=S)C(=O)C1N=Nc1cc(Cl)ccc1Cl (configuration not stated) | 34.2% |
| O=C1/C(=C\c2ccsc2)NC(=S)N1c1ccccc1 | 11% |
| O=c1c(-c2ccccc2Cl)c[nH]n1-c1ccccc1 | 3.07% |
| COc1ccccc1N1CCN(C(=O)CCS(=O)(=O)c2ccc3c(c2)NC(=O)C(C)S3)CC1 (configuration not stated) | 38.1% (active) |
| O=C(Cc1ccccc1)NC(=S)Nc1ccc(N2CCCCC2)cc1 | -1.95% |
| COC(=O)CN1C(=O)C(O)=C(C(C)=O)C1c1ccc([N+](=O)[O-])cc1 (configuration not stated) | -0.09% |
| CC(=O)Oc1cccc(N2C(=O)C3CC=C(Cl)CC3C2=O)c1 (configuration not stated) | 6.02% |
| COCCN(C(=O)CCC(=O)Nc1ccccn1)C(C(=O)NCCC(C)C)c1ccc(OC)cc1 (configuration not stated) | 0.66% |
| O=C(CSc1ccc(-c2ccco2)nn1)Nc1cccc(F)c1 | 20.3% |
| CCC1C/C(=C/c2cccs2)C(=O)/C(=C/c2cccs2)C1 (configuration not stated) | 44.1% (active) |
| CS/C(=C\C(=O)c1ccco1)Nc1ccccc1Cl | 64.5% (active) |
| O=C(CCCN1C(=O)/C(=C\c2ccccc2)SC1=S)Nc1ccccc1O | -2.1% |
| Cc1ccc(C(=O)COC(=O)CCN2C(=O)C3C4CCC(C4)C3C2=O)cc1C (configuration not stated) | 19.3% |
| COc1ccc(NC(=O)CCC(=O)Nc2cc(OC)c(NC(=O)c3ccco3)cc2OC)c(OC)c1 | 7.66% |
| Cc1ccc(Nc2ncnc3c2cnn3C)c(C)c1 | 5.11% |

| Compound | inhibition |
| --- | --- |
| COc1ccc(OC)c(-n2nnnc2SCC(=O)Nc2cc(C)ccc2OC)c1 | -1.59% |
| Cc1ccc(S(=O)(=O)Oc2ccc(/C=N/NC(=O)c3ccncc3)cc2)cc1 | -3.55% |
| O=Cc1c(NCCc2cccc(F)c2)c2ccccc2[nH]c1=O | 0.14% |
| O=C(CC1C(=O)NCCN1C(=O)c1ccc([N+](=O)[O-])cc1)Nc1cccc(Cl)c1 (configuration not stated) | -5.86% |
| CC(=O)Nc1ccc(NC(=O)CSc2ncnc3c2cnn3Cc2ccccc2)cc1 | -5.31% |
| Cc1ccc(C2=N/C(=C\c3ccc(OS(=O)(=O)c4ccc(C)cc4)cc3)C(=O)O2)cc1 | 40.6% (active) |
| CN(C)c1ccnc2sc3c(=O)n(-c4ccc(Cl)cc4)cnc3c12 | 3.7% |
| COc1ccc(C)cc1-n1nnnc1SCC(=O)c1cc(C)n(Cc2ccco2)c1C | 52.1% (active) |
| Cc1cc(C)c2oc(C(=O)Nc3ccc(S(=O)(=O)Nc4nccc(C)n4)cc3)cc(=O)c2c1 | -10.1% |
| O=C1N/C(=C/c2cccn2-c2ccccc2)C(=O)N1c1cccc(Cl)c1 | 43% (active) |
| Cc1cc(N2C(=O)C(=O)/C(=C(/O)c3ccc(Cl)cc3)C2c2cccc(Br)c2)no1 (configuration not stated) | 24.4% |
| COc1cccc(C(=O)CC(=O)C(=O)Nc2ccc([N+](=O)[O-])cc2C)c1 | 37.6% (active) |
| Cc1c(NC(=O)Nc2cccc([N+](=O)[O-])c2)c(=O)n(-c2ccccc2)n1C | 4.3% |
| Cc1cccc(-n2ncc(Cl)c(Cl)c2=O)c1 | 10.4% |
| Cc1ccc(S(=O)(=O)NCCC(c2ccccc2)c2ccccc2)cc1C(=O)O | 38.8% (active) |
| CCSc1nc2sc3c(c2c(=O)n1-c1ccc(C)cc1)CCN(C)C3 | -28.2% |
| COc1cc(C2CC(=O)N3CN(Cc4ccccc4)CSC3=C2C#N)ccc1OCc1ccccc1 (configuration not stated) | 52.1% (active) |
| O=c1c2c(-c3ccccc3)ccnc2[nH]n1-c1ccccc1 | 47.7% (active) |
| CCC(C(=O)OC)n1cnc2c(oc3ccccc32)c1=O (configuration not stated) | -6.44% |

Source: PubChem BioAssay AID1800 (The Scripps Research Institute Molecular Screening Center, 2009)
